The source made the active and inactive calls. No cut-off for these calls is given here.
Experiments:
Homo sapiens = organism: Homo sapiens; assay: Ratio of human TLR7 activity to human TLR8 activity
Summary of the method: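 TLR7/TLR8 ratio computed from fold NF-κB (SEAP reporter) activation in HEK293 cells stably expressing human TLR7 versus TLR8, compounds at 50 μg/mL, 18 h exposure; representative of three independent experiments.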

Splenocyte [1] = assay: Immunomodulatory activity in C57BL/6 mouse splenocytes bearing TLR7 receptor assessed as IL6 release at 100 ug/ml after 24 hrs by ELISA; assay type: functional, cell-based
Summary of the method: (§1)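 C57BL/6 splenocytes in RPMI 1640 with 10% FBS, penicillin/streptomycin, 2 mM L-glutamine, plated at 5 × 10^6 cells/mL; compounds in PBS added, 37 °C for 24 h. Supernatant IL-12 and IL-6 by ELISA; representative of three independent experiments.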

Splenocyte [2] = assay: Immunomodulatory activity in C57BL/6 mouse splenocytes bearing TLR7 receptor assessed as IL12 release at 100 ug/ml after 24 hrs by ELISA; assay type: functional, cell-based; summary of the method: as §1
[3] = target: T1, Toll-like receptor 7 (Homo sapiens) (UniProt Q9NYK1); assay: Activation of human TLR7 expressed in HEK293XL assessed as fold induction of NF-kappaB activity at 50 ug/ml after 18 hrs by reporter gene assay relative to control
T1 sequence (whole entry): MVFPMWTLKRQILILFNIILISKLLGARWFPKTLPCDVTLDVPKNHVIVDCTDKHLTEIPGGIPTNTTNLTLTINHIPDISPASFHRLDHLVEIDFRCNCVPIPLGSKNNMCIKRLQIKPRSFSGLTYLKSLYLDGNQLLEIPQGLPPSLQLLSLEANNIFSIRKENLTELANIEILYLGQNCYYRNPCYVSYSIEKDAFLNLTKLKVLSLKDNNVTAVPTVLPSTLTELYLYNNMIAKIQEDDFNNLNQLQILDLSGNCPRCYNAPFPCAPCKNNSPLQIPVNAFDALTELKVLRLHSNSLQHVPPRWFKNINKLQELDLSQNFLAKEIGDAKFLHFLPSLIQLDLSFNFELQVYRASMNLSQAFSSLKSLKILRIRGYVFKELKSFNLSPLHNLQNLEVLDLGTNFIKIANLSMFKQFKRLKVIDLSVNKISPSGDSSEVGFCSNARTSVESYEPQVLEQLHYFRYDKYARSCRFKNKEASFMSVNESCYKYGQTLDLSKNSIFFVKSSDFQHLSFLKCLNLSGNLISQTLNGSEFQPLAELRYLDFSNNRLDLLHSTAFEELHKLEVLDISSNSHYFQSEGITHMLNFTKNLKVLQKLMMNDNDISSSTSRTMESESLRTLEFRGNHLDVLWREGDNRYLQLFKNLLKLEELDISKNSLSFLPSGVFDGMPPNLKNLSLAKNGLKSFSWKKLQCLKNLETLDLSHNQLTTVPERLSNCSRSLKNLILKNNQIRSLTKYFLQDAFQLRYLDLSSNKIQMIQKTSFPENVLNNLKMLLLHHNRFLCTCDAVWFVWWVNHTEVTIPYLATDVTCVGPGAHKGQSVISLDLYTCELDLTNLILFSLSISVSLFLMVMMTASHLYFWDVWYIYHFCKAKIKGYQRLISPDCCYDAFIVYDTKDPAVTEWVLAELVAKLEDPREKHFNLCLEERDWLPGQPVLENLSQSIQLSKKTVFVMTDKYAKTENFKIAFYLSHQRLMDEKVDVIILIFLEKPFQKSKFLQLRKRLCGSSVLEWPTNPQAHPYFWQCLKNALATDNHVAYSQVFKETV
Summary of the method: (§2)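 HEK293 cells stably expressing human TLR7 or TLR8, transiently transfected with SEAP reporter plasmid; medium replaced, SIMRA compounds added, 18 h incubation. Supernatant SEAP measured by QuantiBlue; expressed as fold increase in NF-κB activity over PBS control. Tabulated data at 50 μg/mL, representative of three independent experiments.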

[4] = target: T2, Toll-like receptor 8 (Homo sapiens) (UniProt Q9NR97); assay: Activation of human TLR8 expressed in HEK293XL assessed as fold induction of NF-kappaB activity at 50 ug/ml after 18 hrs by reporter gene assay relative to control; summary of the method: as §2
T2 sequence (whole entry): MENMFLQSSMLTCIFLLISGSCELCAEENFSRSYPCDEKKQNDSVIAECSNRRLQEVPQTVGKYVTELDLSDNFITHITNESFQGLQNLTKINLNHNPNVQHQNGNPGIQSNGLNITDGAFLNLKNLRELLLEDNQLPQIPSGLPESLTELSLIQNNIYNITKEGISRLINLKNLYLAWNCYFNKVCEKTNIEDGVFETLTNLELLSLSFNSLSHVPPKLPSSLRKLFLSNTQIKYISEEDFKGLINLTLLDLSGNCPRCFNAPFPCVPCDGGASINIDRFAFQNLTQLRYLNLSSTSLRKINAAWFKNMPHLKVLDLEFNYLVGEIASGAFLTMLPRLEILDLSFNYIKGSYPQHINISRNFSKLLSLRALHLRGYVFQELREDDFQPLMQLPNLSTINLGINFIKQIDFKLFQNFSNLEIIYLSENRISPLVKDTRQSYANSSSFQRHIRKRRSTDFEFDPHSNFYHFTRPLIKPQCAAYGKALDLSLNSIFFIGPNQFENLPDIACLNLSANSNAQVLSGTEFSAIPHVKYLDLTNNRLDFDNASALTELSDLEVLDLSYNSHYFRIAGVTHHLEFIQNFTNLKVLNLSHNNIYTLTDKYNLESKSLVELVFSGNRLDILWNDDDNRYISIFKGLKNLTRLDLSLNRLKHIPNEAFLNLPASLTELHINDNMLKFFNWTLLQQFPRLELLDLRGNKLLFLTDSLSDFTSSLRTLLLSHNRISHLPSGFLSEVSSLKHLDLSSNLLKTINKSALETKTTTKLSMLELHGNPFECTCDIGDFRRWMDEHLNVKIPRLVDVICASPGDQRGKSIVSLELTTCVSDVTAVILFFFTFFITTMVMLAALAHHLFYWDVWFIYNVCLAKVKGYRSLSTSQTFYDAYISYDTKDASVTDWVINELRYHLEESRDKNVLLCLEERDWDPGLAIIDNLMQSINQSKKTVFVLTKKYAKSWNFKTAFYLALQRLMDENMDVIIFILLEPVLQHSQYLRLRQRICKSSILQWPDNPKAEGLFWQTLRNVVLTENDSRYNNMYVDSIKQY

PBMC = assay: Immunomodulatory activity in human PBMC assessed as induction of TNFalpha at 100 ug/ml after 24 hrs; assay type: functional, cell-based
Summary of the method: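 Human PBMCs plated at 5 × 10^6 cells/mL; compounds dissolved in PBS added at various concentrations, 37 °C for 24 h. Supernatant cytokines/chemokines quantified with human Luminex multiplex kit.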

[5] = Metabolic stability in human serum assessed as full length product remaining after 10 mins by HPLC; assay type: ADME, cell-free; conditions: read-out: Stability
Summary of the method: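 About 0.5 A260 units compound in 1% human serum in PBS, 37 °C; aliquot taken at 10 min, analysed by anion-exchange HPLC for percent intact full-length product.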

Row | Ratio (Homo sapiens) | Activity (Splenocyte [1]) | Activity (Splenocyte [2]) | fold change (FC) [3] | fold change (FC) [4] | remaining at 10 min [5] [%] | SMILES | Activity (PBMC) [pg/mL]
1 | 41.4 | Active | Active | 20.7 | 0.5 | 79 | Nc1ccn([C@@H]2O[C@H](COP(=O)(S)O[C@H]3[C@@H](O)[C@H](n4cnc5c(N)ncnc54)O[C@@H]3COP(=O)(S)O[C@H]3[C@@H](O)[C@H](n4ccc5c(=O)[nH]c(N)nc54)O[C@@H]3COP(=O)(S)O[C@H]3[C@@H](O)[C@H](n4ccc(N)nc4=O)O[C@@H]3COP(=O)(S)O[C@H]3[C@@H](O)[C@H](n4ccc5c(=O)[nH]c(N)nc54)O[C@@H]3COP(=O)(S)O[C@H]3[C@@H](O)[C@H](n4ccc(=O)[nH]c4=O)O[C@@H]3COP(=O)(S)O[C@H]3[C@@H](O)[C@H](n4ccc5c(=O)[nH]c(N)nc54)O[C@@H]3COP(=O)(S)O[C@H]3[C@@H](O)[C@H](n4cnc5c(N)ncnc54)O[C@@H]3COP(=O)(S)O[C@H]3[C@@H](O)[C@H](n4cnc5c(N)ncnc54)O[C@@H]3CO)[C@@H](OP(=O)(S)OC[C@H]3O[C@@H](n4ccc(=O)[nH]c4=O)[C@H](O)[C@@H]3OP(=O)(S)OC[C@H]3O[C@@H](n4ccc(=O)[nH]c4=O)[C@H](O)[C@@H]3OP(=O)(S)OCC(O)COP(=O)(S)O[C@H]3[C@@H](O)[C@H](n4ccc(=O)[nH]c4=O)O[C@@H]3COP(=O)(S)O[C@H]3[C@@H](O)[C@H](n4ccc(=O)[nH]c4=O)O[C@@H]3COP(=O)(S)O[C@H]3[C@@H](O)[C@H](n4ccc(N)nc4=O)O[C@@H]3COP(=O)(S)O[C@H]3[C@@H](O)[C@H](n4cnc5c(N)ncnc54)O[C@@H]3COP(=O)(S)O[C@H]3[C@@H](O)[C@H](n4ccc5c(=O)[nH]c(N)nc54)O[C@@H]3COP(=O)(S)O[C@H]3[C@@H](O)[C@H](n4ccc(N)nc4=O)O[C@@H]3COP(=O)(S)O[C@H]3[C@@H](O)[C@H](n4ccc5c(=O)[nH]c(N)nc54)O[C@@H]3COP(=O)(S)O[C@H]3[C@@H](O)[C@H](n4ccc(=O)[nH]c4=O)O[C@@H]3COP(=O)(S)O[C@H]3[C@@H](O)[C@H](n4ccc5c(=O)[nH]c(N)nc54)O[C@@H]3COP(=O)(S)O[C@H]3[C@@H](O)[C@H](n4cnc5c(N)ncnc54)O[C@@H]3COP(=O)(S)O[C@H]3[C@@H](O)[C@H](n4cnc5c(N)ncnc54)O[C@@H]3CO)[C@H]2O)c(=O)n1 (some centres undefined) | 1.7
2 | 15.6 | Active | Active | 25 | 1.6 | 83 | Nc1ccn([C@@H]2O[C@H](COP(=O)(S)O[C@H]3[C@@H](O)[C@H](n4ccc5c(=O)[nH]c(N)nc54)O[C@@H]3COP(=O)(S)O[C@H]3[C@@H](O)[C@H](n4cnc5c(N)ncnc54)O[C@@H]3COP(=O)(S)O[C@H]3[C@@H](O)[C@H](n4cnc5c(N)ncnc54)O[C@@H]3COP(=O)(S)O[C@H]3[C@@H](O)[C@H](n4ccc5c(=O)[nH]c(N)nc54)O[C@@H]3COP(=O)(S)O[C@H]3[C@@H](O)[C@H](n4ccc(=O)[nH]c4=O)O[C@@H]3COP(=O)(S)O[C@H]3[C@@H](O)[C@H](n4ccc(=O)[nH]c4=O)O[C@@H]3COP(=O)(S)O[C@H]3[C@@H](O)[C@H](n4cnc5c(N)ncnc54)O[C@@H]3COP(=O)(S)O[C@H]3[C@@H](O)[C@H](n4cnc5c(N)ncnc54)O[C@@H]3CO)[C@@H](OP(=O)(S)OC[C@H]3O[C@@H](n4ccc(=O)[nH]c4=O)[C@H](O)[C@@H]3OP(=O)(S)OC[C@H]3O[C@@H](n4ccc(=O)[nH]c4=O)[C@H](O)[C@@H]3OP(=O)(S)OCC(O)COP(=O)(S)O[C@H]3[C@@H](O)[C@H](n4ccc(=O)[nH]c4=O)O[C@@H]3COP(=O)(S)O[C@H]3[C@@H](O)[C@H](n4ccc(=O)[nH]c4=O)O[C@@H]3COP(=O)(S)O[C@H]3[C@@H](O)[C@H](n4ccc(N)nc4=O)O[C@@H]3COP(=O)(S)O[C@H]3[C@@H](O)[C@H](n4ccc5c(=O)[nH]c(N)nc54)O[C@@H]3COP(=O)(S)O[C@H]3[C@@H](O)[C@H](n4cnc5c(N)ncnc54)O[C@@H]3COP(=O)(S)O[C@H]3[C@@H](O)[C@H](n4cnc5c(N)ncnc54)O[C@@H]3COP(=O)(S)O[C@H]3[C@@H](O)[C@H](n4ccc5c(=O)[nH]c(N)nc54)O[C@@H]3COP(=O)(S)O[C@H]3[C@@H](O)[C@H](n4ccc(=O)[nH]c4=O)O[C@@H]3COP(=O)(S)O[C@H]3[C@@H](O)[C@H](n4ccc(=O)[nH]c4=O)O[C@@H]3COP(=O)(S)O[C@H]3[C@@H](O)[C@H](n4cnc5c(N)ncnc54)O[C@@H]3COP(=O)(S)O[C@H]3[C@@H](O)[C@H](n4cnc5c(N)ncnc54)O[C@@H]3CO)[C@H]2O)c(=O)n1 (some centres undefined) | 29.3

— ChEMBL document CHEMBL1154352, “Toll-like receptor 7 selective synthetic oligoribonucleotide agonists: synthesis and structure-activity relationship studies” (J Med Chem, 2009)
